The record followed here is ChEMBL document CHEMBL1141216, “Mono- or diphenylpyridazines connected to N-(2,4-difluorophenyl)-N'-heptylurea as acyl-CoA:cholesterol acyltransferase inhibitors” (J Med Chem, 2005).

For experiment [1], the target named is T1, Sterol O-acyltransferase 1 (Rattus norvegicus) (UniProt O70536).
T1 sequence (whole entry): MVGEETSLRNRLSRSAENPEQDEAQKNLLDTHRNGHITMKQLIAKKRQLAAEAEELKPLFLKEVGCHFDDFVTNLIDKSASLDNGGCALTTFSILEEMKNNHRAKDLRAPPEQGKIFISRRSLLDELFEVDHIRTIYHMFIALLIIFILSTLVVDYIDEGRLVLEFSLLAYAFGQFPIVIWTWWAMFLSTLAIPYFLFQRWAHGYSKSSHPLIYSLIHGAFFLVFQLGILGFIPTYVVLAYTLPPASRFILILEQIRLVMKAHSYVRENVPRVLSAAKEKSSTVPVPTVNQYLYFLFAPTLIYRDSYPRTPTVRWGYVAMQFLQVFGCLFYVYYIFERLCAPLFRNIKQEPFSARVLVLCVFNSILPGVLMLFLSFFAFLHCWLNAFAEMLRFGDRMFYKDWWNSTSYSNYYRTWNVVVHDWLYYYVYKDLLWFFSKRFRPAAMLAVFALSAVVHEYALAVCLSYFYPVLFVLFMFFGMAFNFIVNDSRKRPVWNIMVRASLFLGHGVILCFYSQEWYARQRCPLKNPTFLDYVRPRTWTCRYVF
The experiment is described as follows: Inhibition of ACAT expressed in rat liver microsomes at 50 ug/ml. The following applies: Microsome. Summed up:
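Rat liver microsomes were the enzyme source, assayed by a previously described method. Compounds were tested at 50 μg/mL, and the readout was % ACAT inhibition. Values are means of three experiments differing by less than 10%. GERI-BP001M served as reference.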
(Liver microsomes are a subcellular fraction often used to study metabolism.)

Experiment [2] addresses T2, Sterol O-acyltransferase 1 (Rattus norvegicus, UniProt O70536).
T2 sequence (O70536 whole entry): T1 sequence (whole entry)
The experiment is described as follows: Inhibition of ACAT expressed in rat liver microsomes. Details: species or system Microsome.

The target of experiment [3] is T3, Sterol O-acyltransferase 2 (Homo sapiens, UniProt O75908).
T3 sequence (O75908 whole entry): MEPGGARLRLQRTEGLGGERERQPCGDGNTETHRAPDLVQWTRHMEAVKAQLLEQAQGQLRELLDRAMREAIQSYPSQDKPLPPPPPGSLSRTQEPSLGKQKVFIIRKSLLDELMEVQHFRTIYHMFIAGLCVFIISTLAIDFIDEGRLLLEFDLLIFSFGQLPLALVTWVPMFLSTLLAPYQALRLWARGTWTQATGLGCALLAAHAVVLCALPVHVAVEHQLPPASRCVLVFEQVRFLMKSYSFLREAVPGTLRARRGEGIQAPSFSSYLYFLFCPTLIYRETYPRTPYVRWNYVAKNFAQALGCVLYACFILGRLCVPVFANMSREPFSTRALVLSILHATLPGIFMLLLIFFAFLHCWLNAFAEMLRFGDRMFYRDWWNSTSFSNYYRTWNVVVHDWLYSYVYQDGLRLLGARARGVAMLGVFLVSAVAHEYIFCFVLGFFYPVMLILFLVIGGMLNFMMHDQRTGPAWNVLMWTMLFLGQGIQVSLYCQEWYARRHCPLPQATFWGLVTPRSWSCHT
Nature of the experiment: Inhibition of human ACAT2 expressed in Hi5 cells. Details: species or system BTI-TN-5B1-4. In a few lines: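 Human ACAT-2 was expressed by baculovirus in Hi5 insect cells, and microsomal fractions of these cells were the enzyme source. Activity was measured by the Brecher and Chan method with slight modification.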

Experiment [4] concerns the target T4, Sterol O-acyltransferase 1 (Homo sapiens, UniProt P35610).
T4 sequence (P35610 whole entry): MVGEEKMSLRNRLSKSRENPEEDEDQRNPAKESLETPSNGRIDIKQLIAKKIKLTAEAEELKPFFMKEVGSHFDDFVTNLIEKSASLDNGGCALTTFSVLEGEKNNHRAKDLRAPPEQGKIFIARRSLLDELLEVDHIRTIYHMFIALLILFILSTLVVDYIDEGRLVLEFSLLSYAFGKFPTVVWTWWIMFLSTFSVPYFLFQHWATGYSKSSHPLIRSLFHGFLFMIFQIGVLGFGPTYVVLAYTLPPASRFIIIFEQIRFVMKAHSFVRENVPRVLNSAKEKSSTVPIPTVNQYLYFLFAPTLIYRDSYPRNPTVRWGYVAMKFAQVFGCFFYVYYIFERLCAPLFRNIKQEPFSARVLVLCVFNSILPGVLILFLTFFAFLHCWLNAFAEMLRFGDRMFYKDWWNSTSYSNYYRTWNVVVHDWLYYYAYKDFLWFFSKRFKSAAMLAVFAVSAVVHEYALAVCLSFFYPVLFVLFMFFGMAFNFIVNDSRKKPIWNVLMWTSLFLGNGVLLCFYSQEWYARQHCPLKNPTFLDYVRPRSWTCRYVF
Nature of the experiment: Inhibition of human ACAT1 expressed in Hi5 cells. Details: species or system BTI-TN-5B1-4.

Broadly, the inhibition is the relative decrease from the control value, in per cent. Read a high inhibition as strong suppression. In experiment [1], `CCCCCCCN(CCCCC[S+]([O-])c1ccc(-c2ccccc2)nn1)C(=O)Nc1ccc(F)cc1F` (centres undefined) came in with an inhibition of 55%.
For the compound `CCCCCCCN(CCCCC[S+]([O-])c1cc(-c2ccccc2)c(-c2ccccc2)nn1)C(=O)Nc1ccc(F)cc1F` (centres undefined), the inhibition in experiment [1] was found to be 65%.
On the same count and under the same terms, the same measure for `CCCCCCCN(CCCCCSc1cc(-c2ccccc2)c(-c2ccccc2)nn1)C(=O)Nc1ccc(F)cc1F`: 75%; for `CCCCCCCN(CCCCCS(=O)(=O)c1cc(-c2ccccc2)cnn1)C(=O)Nc1ccc(F)cc1F`: 67%.
The term IC50 denotes the concentration needed to halve the response being measured. `CCCCCCCN(CCCCCNc1cc(-c2ccccc2)c(-c2ccccc2)nn1)C(=O)Nc1ccc(F)cc1F`: in experiment [1], the inhibition was 87%. The IC50 in experiment [2] is 2.32 µM; in experiment [3] it was 1.74 µM.
In the case of `CCCCCCCN(CCCCCSc1ccc(-c2ccccc2)nn1)C(=O)Nc1ccc(F)cc1F`, the inhibition in experiment [1] stood at 44%.
As for `CCCCCCCN(CCCCCNc1cc(-c2ccccc2)cnn1)C(=O)Nc1ccc(F)cc1F`, the inhibition in experiment [1] came to 46%. The IC50 in experiment [2] was 36.4 µM; in experiment [3], 101 µM.
Regarding `CCCCCCCN(CCCCCS(=O)(=O)c1cc(-c2ccccc2)c(-c2ccccc2)nn1)C(=O)Nc1ccc(F)cc1F`, the inhibition in experiment [1] was 70%.
As for `CCCCCCCN(CCCCCS(=O)(=O)c1ccc(-c2ccccc2)nn1)C(=O)Nc1ccc(F)cc1F`, the inhibition in experiment [1] came to 43%.
The same measure, in the same setting: the same measure for `CCCCCCCN(CCCCC[S+]([O-])c1cc(-c2ccccc2)cnn1)C(=O)Nc1ccc(F)cc1F` (centres undefined): 62%.
With `CCCCCCCN(CCCCCNc1ccc(-c2ccccc2)nn1)C(=O)Nc1ccc(F)cc1F`, the inhibition in experiment [1] was 89%. The IC50 is 1.21 µM in experiment [2], 2.07 µM in experiment [3] and 5.34 µM in experiment [4].
Compound `CCCCCCCN(CCCCCSc1cc(-c2ccccc2)cnn1)C(=O)Nc1ccc(F)cc1F` came in with an inhibition in experiment [1] of 75%.
